# Screening data deposited in PubChem by several laboratories.
# UPR CHOP act: activators of apoptotic CHOP UPR arm, primary screen, cell-based, CHO-CHOP luciferase reporter, luminescence, uHTS. AID 449763, 2010. activation, % at 10 µM. UPR activation; percent of tunicamycin response over DMSO baseline. 330,000 tested, 0.34% active;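 active means at 10 µM dose, activation of 40% or more, normalized to positive control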
#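 Evaluation: % reporter activation, DMSO baseline versus tunicamycin full activation; System: CHO-CHOP luciferase reporter cell line; Input: 500 cells/well; Incubation: 6 h compound treatment, 37 °C; Measured by: Steady-Glo luciferase luminescence; Dosing: one dose, 10 µM in 0.5% DMSO; Buffer or medium: F12 medium, 10% FBS; Benchmarks: positive tunicamycin 10 µg/mL, negative DMSO alone.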
# XBP1 UPR activ: activators of adaptive XBP1 UPR arm, primary screen, cell-based, CHO-XBP1 luciferase reporter, luminescence, uHTS | AID 463104, 2010 | activation, % at 20 µM | 330,000 tested, 0.33% active | IRE1-XBP1 UPR activation; percent of tunicamycin response, DMSO as zero;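 active means versus positive control, 20 µM dose yields 30% or more activation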
#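 Material: CHO cell line with stable XBP1 luciferase reporter; schedule: 16-18 h cell attachment at 37 °C, then 6 h compound exposure; signal: glow luminescence from Steady-Glo reagent; medium: serum-containing F12 medium, 10% FBS; benchmarks: tunicamycin 10 µg/mL and vehicle-only wells; read-out: percent activation relative to tunicamycin reference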
# CHOP inh: inhibitors of CHOP promoter induction, primary screen, cell-based, unfolded protein response, luciferase reporter. CHO-K1 CHOP-promoter luciferase, tunicamycin-induced, 15-18 h. inhibition, % at 10 µM. 220,000 tested, 3.8% active;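 active means compounds that reduced the stress-induced luciferase reporter signal by more than about 70% of percent inhibition, limit read from the data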
# A1 inh: caspase 3/7 activation in MEF A1-2A-BIM cells, primary screen, A1 inhibitor project, cell-based, luminescence, HTS; AID 2462, 2010; 330,000 tested, 0.066% active; Caspase-Glo 3/7 luminescence, 3 h; percent of clofoctol response, vehicle zero; caspase activation, % (no concentration beside the values);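 active means over half of replicate activation scores above 10%, or exactly half above 10 with the replicate mean above 10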
# Hits are given with their value; – = inactive; · = no result given. Many of the other results were omitted from the sample, so hits are more common in it than they were.
SMILES,UPR CHOP act,XBP1 UPR activ,CHOP inh,A1 inh
CCOC(=O)c1c(NC(=S)Nc2ccccc2)sc2c1CC(C)(C)SC2,–,–,–,–
N#CC(C#N)=C/C(C#N)=C(/N)N1CCN(c2ccc(Cl)cc2)CC1,–,–,80,–
C=CCSc1nc2ccccc2c(=O)n1Cc1ccccc1,–,–,87,–
CCn1c(SCC(=O)c2ccc3c(c2)Cc2ccccc2-3)nnc1-c1ccc(N)cc1,–,–,84.7,–
Cc1cc(NC(=O)CSc2nc3ccccc3c(=O)n2Cc2ccc(F)cc2)no1,–,–,78,–
O=C(CC(C(=O)O)C1CCCO1)NCCc1ccc2c(c1)OCO2 (stereo not drawn),–,–,–,–
COC(=O)c1ccc(/C=C2\CCn3c2nc2cc(C(=O)O)ccc2c3=O)cc1,–,–,·,–
Cc1cc(C)c2nc(N(CCCN(C)C)C(=O)c3ccc(S(=O)(=O)N4CCCCCC4)cc3)sc2c1,–,–,·,–
O=C(Nc1cccc(S(=O)(=O)Nc2ccc(Cl)cc2)c1)c1ccc(Cl)nc1,–,–,73,–
COc1ccc(C(=O)Nc2ccc(Oc3nc(C)nc4sc(-c5ccccc5)cc34)cc2)cc1OC,–,–,81,–
O=C(Nc1cccc(S(=O)(=O)Nc2ccc(Cl)cc2)c1)c1cc2c(s1)CCCC2,–,–,76,–
COc1cc(OC)cc(C2C(C#N)=C(N)Oc3n[nH]c(-c4cccnc4)c32)c1 (stereo not drawn),–,–,–,–
O=c1ccc(/C=C/c2ccccc2)nn1Cc1ccc(F)cc1,–,–,80.1,–
CC(=O)Nc1ccccc1/C=C/c1ccc2c(C)ccc(O)c2n1,–,–,–,–
CCc1ccc(OCC(=O)NC(=S)Nc2cccc(CO)c2)c(Br)c1,–,–,83,–
C[C@H](NC(=O)[C@@H]1CSC2c3ccccc3C(=O)N21)C(=O)NCCc1ccccc1 (stereo partly drawn),–,–,·,–
O=C(N/N=C\c1ccccn1)C1COc2cc3ccccc3cc2O1 (stereo not drawn),–,–,72,–
Cc1[nH]n(-c2ccccc2)c(=O)c1/C=N/NC(=O)C(C)C,–,–,75.8,–
Cc1cccc(N/C(N)=N/c2nc(C(F)(F)F)cc(C(F)(F)F)n2)c1,–,–,–,–
COc1ccc(C(C(=O)NC2CCCC2)N(C(=O)c2snc(-c3ccc(F)cc3)c2N)c2ccc(F)cc2)cc1 (stereo not drawn),–,–,–,–
Cc1ccn2c(Nc3ccc4c(c3)OCO4)c(-c3ccccn3)nc2c1,–,–,77.7,–
CCN1CCN(C(=S)Nc2ccc3nc(N4CCN(CC)CC4)cc(C)c3c2)CC1,–,–,–,–
O=C1CSC2=NCN(c3ccc4c(c3)OCO4)CN12,–,–,94.4,–
O=C(CCNS(=O)(=O)c1cccc2nonc12)Nc1ccc(Cl)cc1,–,–,·,–
CCC[C@@H](CN[C@@H](CNC)C(C)C)NCCCCc1ccccc1,–,–,·,–
SMILES,UPR CHOP act,XBP1 UPR activ,CHOP inh,A1 inh
O=C(N/N=C\c1ccc(-c2ccc([N+](=O)[O-])cc2)o1)C1COc2ccccc2O1 (stereo not drawn),–,–,81,–
Cc1ccc(N(C(=O)Cn2nnc(-c3ccccc3F)n2)C(C(=O)NC2CCCC2)c2ccncc2)cc1 (stereo not drawn),–,–,·,–
COCCn1nnnc1SCC(=O)Nc1ccc2c(c1)OCO2,–,–,–,–
O=C(NCc1ccco1)c1ccc(Cn2c(=O)c3sccc3n(Cc3cccc(F)c3)c2=O)cc1,–,–,72.2,–
O=C(COc1ccc(Cl)cc1Cl)NCC1(N2CCOCC2)CCCCC1,–,–,·,–
O=C(Nc1ccc(S(=O)(=O)N2CCCCC2)cc1)c1ccc(CN2CCc3ccccc3C2)cc1,–,–,79.9,–
Cc1ccccc1C=O,–,–,·,–
COCCN1Cc2cccc(C(=O)Nc3ccc(S(=O)(=O)N4CCCCC4)cc3)c2C1=O,–,–,–,–
Cc1ccc(NS(=O)(=O)c2ccc(NC(=O)C(C)Sc3ccc(Cl)cc3)cc2)c(C)c1 (stereo not drawn),–,–,83,–
COc1ccc(C2C(C#N)=C(N)OC3=C2C(=O)CC(C)C3)c(OC)c1OC (stereo not drawn),–,–,–,–
O=C(Nc1cccc([N+](=O)[O-])c1)c1cc2ccccc2cc1O,–,–,86,–
CC(C)COc1cccc(C(=O)Nc2ccc(CN3CCOCC3)cc2)c1,–,–,·,–
CC(C)(C)N(Cc1ccccc1)C(=O)COC(=O)CNC(=O)c1ccco1,–,–,·,16
COc1cc(OC)cc(-c2nc3ccccc3c(=O)n2OC(=O)c2ccccc2C)c1,–,–,93.6,–
CCCc1ccc(OCc2ccc(C(=O)O)o2)c(OC)c1,–,–,–,–
CN(C)c1cccc(C(=O)Nc2cc(C(F)(F)F)ccc2-n2cnc3ccccc32)c1,–,–,–,–
Cc1cccc(OCC(=O)Nc2cccc3nsnc23)c1,–,–,–,–
O=C1CCc2cc(OCCCCc3nnnn3C3CCCCC3)ccc2N1,–,–,–,–
Cc1cc(-n2c(C)cc(C(=O)CSc3ncnc4ccccc34)c2C)no1,–,–,70,–
CN(C(=O)c1cc2n(n1)C(C(F)(F)F)CC(c1ccco1)N2)c1ccccc1 (stereo not drawn),–,–,·,–
COc1ccc(C2/C=C\CN(C(=O)Nc3ccc(C(F)(F)F)cc3)CC(=O)N2Cc2ccc(F)cc2)cc1 (stereo not drawn),–,–,75,–
Fc1ccc(Cn2nnc(-c3ccc(Cl)cc3)n2)cc1,–,–,·,–
COC(=O)c1cc(Nc2cc(C)c3c(O)cccc3n2)cc(C(=O)OC)c1,–,–,–,–
CCOc1ccc(-c2nc(N)ncc2-c2ccccc2)c(O)c1,–,–,90.8,–
CCc1ccc(-c2nc(CN3CCC(C(=O)N4CCN(c5ccccn5)CC4)CC3)c(C)o2)cc1,–,–,–,–
SMILES,UPR CHOP act,XBP1 UPR activ,CHOP inh,A1 inh
Cc1cc(C)c(S(=O)(=O)NCc2ccc3c(c2)cc(C)n3C)c(C)c1,–,–,71,–
O=C(Nc1cc(C(F)(F)F)ccc1N1CCCCC1)c1ccc(Br)o1,–,–,–,–
CCOC(=O)C(=CNc1cc(C)ccc1C)C(=O)OCC,–,–,88,–
O=C(Nc1ccc(Br)cc1)c1cccn1-c1ncc(C(F)(F)F)cc1Cl,–,–,95,–
CCOC(=O)/C(=N\Nc1ccccc1Cl)N1CC(C)OC(C)C1 (stereo not drawn),–,–,70.4,–
Cc1cccc(/C(N)=N/OC(=O)N2CCOCC2)c1,–,–,–,–
Cn1c(CS(=O)Cc2c(Cl)cccc2Cl)nnc1SCc1ccc(Cl)cc1 (stereo not drawn),–,–,–,–
